SENP1 inh: inhibitors of human SENP1 SUMO protease catalytic domain; Q9P0U3; recombinant SENP1 catalytic domain, CyPet-SUMO1-YPet FRET cleavage; inhibition, % at 10 µM; hit rate 0.21% among 360,000; AID 624204;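 active = inhibition at least 30% at 10 µM, raw YFP signal under a set limit, fluorescence ratio 0.5 to 1.5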;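 note: 0% = enzyme with DMSO and 100% = no enzyme wells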
Target sequence (Q9P0U3 419-644 limits assumed): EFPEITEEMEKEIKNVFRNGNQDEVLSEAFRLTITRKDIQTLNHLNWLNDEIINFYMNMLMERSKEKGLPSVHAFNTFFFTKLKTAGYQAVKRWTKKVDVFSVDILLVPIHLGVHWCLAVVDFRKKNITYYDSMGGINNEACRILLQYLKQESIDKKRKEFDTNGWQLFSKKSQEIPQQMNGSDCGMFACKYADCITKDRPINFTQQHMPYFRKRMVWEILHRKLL
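System: Recombinant human SENP1 catalytic domain, His6-tagged | Incubation: Enzyme reaction for 50 min at room temperature, dark | Medium: Tris pH 8 with BME, BSA, NP40 and catalase | Also added: 25 nM SUMO1 FRET substrate | Compound: 10 µM single point, 0.5% DMSO | Measured by: FRET fluorescence in CFP and YFP emission channels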
hiPSC survival: enhancers of human iPSC single-cell survival; hit rate 0.044% among 360,000; AID 602274; hiPSC single-cell survival, ATPlite luminescence; 100% = ROCK inhibitor wells, 0% = DMSO; survival enhancement, % at 20 µM; in the data active = survival enhancement above about 18%;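 note: cells exposed to compounds for 16 hours before the ATP read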
Arr AP2 block: blocks beta-arrestin peptide binding to AP2 adaptin; FITC-arrestin peptide / GST-AP2 beads, flow cytometry; AP2 beta2 appendage carries R879A mutation; hit rate 0.31% among 340,000; AID 504490; inhibition, % at 10 µM;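 active = inhibition above a set limit, near 3 SD of compounds lacking own fluorescence, cut at about 54% in these data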;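 note: plate controls were DMSO wells for no effect and 5 µM unlabelled arrestin peptide for full effect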
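System: GST-AP2 R879A glutathione beads; medium: PBS, Tween 20 0.05%, BSA 0.1%; reagent: fluorescein-tagged arrestin peptide at 50 nM final; schedule: pre-incubation 12 min, peptide binding 1 h, room temperature; detection: flow cytometry, FL1 (488/535 nm); read-out: inhibition as reduced fluorescein signal on beads, percent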
NR3A LBD binder: modulates the human NR3A ligand-binding domain. NR3A LBD differential scanning fluorimetry, Tm shift; 0% = protein alone, 100% = glycine-bound protein. Tm shift relative to glycine control, % at 25 µM. hit rate 2.5% among 340,000. AID 1259313;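 active = melting temperature shift of at least 10% of the positive control shift, at one fixed dose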
FAS-TE inh: blocks the thioesterase domain of human fatty acid synthase; P49327; recombinant FAS-TE, OMFH fluorogenic substrate, fluorescence endpoint; inhibition, % at 15 µM; hit rate 0.67% among 360,000; AID 602261;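 active = compounds whose normalised, plate-corrected inhibition of enzyme fluorescence in the single-dose primary screen is 50% or more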;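 note: 0% = DMSO with enzyme and 100% = substrate without enzyme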
H9c2 protect: protects H9c2 cardiomyocytes from peroxide injury; hit rate 0.63% among 360,000; protection from H2O2 cell death, % at 20 µM; H2O2 injury protection, ATPLite, 2 h;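 active = compounds giving at least 50% protection of heart cells from peroxide-induced death in the single-dose screen, raw or plate-pattern-corrected value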;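 note: 0% = DMSO wells with peroxide and 100% = DMSO wells without peroxide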
FAS-TE conf: FAS thioesterase (human) inhibition, confirmation; AID 624325; hit rate 45% among 2,300; shares compounds with FAS-TE inh; inhibition, % at 15 µM; recombinant FAS-TE, OMFH fluorogenic substrate, fluorescence;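 active = compounds inhibiting the enzyme by at least 50% at 15 µM in any one of the replicates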;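 note: 0% = enzyme with DMSO only and 100% = wells lacking enzyme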
Active calls of the source: *. An excerpt weighted towards active compounds, which were near 4% of everything screened.

How did Nc1ncnc2c1ccn2[C@H]1CN(Cc2ccc(Cl)cc2)C[C@@H](CO)O1 do in these assays?
SENP1 inh: -2; hiPSC survival: 0; FAS-TE inh: -5; H9c2 protect: -13

What do the screens show for `CC(=O)c1ccc(NC(=O)COC(=O)c2c3c(nc4ccccc24)/C(=C\c2cccs2)CCC3)cc1`?
SENP1 inh: -50; hiPSC survival: 2; Arr AP2 block: 14; NR3A LBD binder: 4; FAS-TE inh: 32; H9c2 protect: 15

How did O=C(/C=C/c1cc([N+](=O)[O-])ccc1OC(F)F)NCc1ccc(Cl)cc1 do in these assays?
SENP1 inh: 1; hiPSC survival: -4; Arr AP2 block: 24; NR3A LBD binder: -6; FAS-TE inh: 80*; H9c2 protect: -16; FAS-TE conf: 88*

Results for CCOC(=O)Cc1cc(-c2ccccc2)nc2ccc3ccccc3c12 ?
SENP1 inh: 2; hiPSC survival: 4; Arr AP2 block: 11; NR3A LBD binder: -13; FAS-TE inh: 25; H9c2 protect: 10

Results for O=C(NC1CC1)c1ccc(CSCc2ccc(Cl)cc2)o1 ?
SENP1 inh: 3; hiPSC survival: -2; FAS-TE inh: 1; H9c2 protect: -3

What do the screens show for `COc1ccc(-c2cnnn2-c2ccc(NC(=O)c3ccc(S(=O)(=O)N4CCCCC4)cc3)cc2)cc1OC`?
SENP1 inh: 4; hiPSC survival: -2; Arr AP2 block: -2; NR3A LBD binder: 1; FAS-TE inh: 88*; H9c2 protect: 1; FAS-TE conf: 6

Results for Cc1cc2c(=O)oc(-c3ccc(F)cc3)nc2s1 ?
SENP1 inh: 2; hiPSC survival: 0; Arr AP2 block: 20; NR3A LBD binder: -1; FAS-TE inh: 32; H9c2 protect: -5

Results for CCCCCOC(=O)C1=C(C)NC(=O)NC1c1ccc([N+](=O)[O-])cc1 (centres undefined) ?
SENP1 inh: 0; hiPSC survival: 0; Arr AP2 block: 12; NR3A LBD binder: -1; FAS-TE inh: 58*; H9c2 protect: -9; FAS-TE conf: 57*

Results for CCCCC(=O)Nc1ccc(C(=O)NNC(=O)c2ccc(C)c(Br)c2)cc1 ?
SENP1 inh: 0; hiPSC survival: 1; Arr AP2 block: -1; NR3A LBD binder: 2; FAS-TE inh: -12; H9c2 protect: -4

What do the screens show for `COc1ccc(-c2nc(NCCN(C)C)nc3ccsc23)c(C)c1`?
SENP1 inh: 0; hiPSC survival: 6; FAS-TE inh: -9; H9c2 protect: 11

What do the screens show for `O=C(Cn1c(=O)c2c(ncn2Cc2ccccc2)n(Cc2ccccc2)c1=O)N1CCc2ccccc21`?
SENP1 inh: 1; hiPSC survival: 0; Arr AP2 block: 6; NR3A LBD binder: 2; FAS-TE inh: 66*; H9c2 protect: 2; FAS-TE conf: 22

Results for Cc1cn(C2OC(COC(=O)c3ccccc3)C(OC(=O)c3ccccc3)C2OC(=O)c2ccccc2)c(=O)[nH]c1=O (centres undefined) ?
SENP1 inh: 3; hiPSC survival: 2; Arr AP2 block: 2; NR3A LBD binder: 2; FAS-TE inh: 87*; H9c2 protect: 12; FAS-TE conf: 5

How did CC(C)CCN1C(=O)c2ccccc2C1c1nnnn1-c1ccc2c(c1)OCCO2 (centres undefined) do in these assays?
SENP1 inh: 1; hiPSC survival: 0; FAS-TE inh: -6

Results for O=C1c2ccccc2C(=O)N1CCCCN(C(=O)c1cc([N+](=O)[O-])cc([N+](=O)[O-])c1)c1ccc(Cl)cc1 ?
SENP1 inh: 1; hiPSC survival: 0; Arr AP2 block: 6; NR3A LBD binder: -4; FAS-TE inh: 54*; H9c2 protect: -3; FAS-TE conf: 26

How did CC(C)Cn1c(N)c(C(=O)COC(=O)c2cc(-c3ccccc3)nc3ccccc23)c(=O)n(C)c1=O do in these assays?
SENP1 inh: 0; hiPSC survival: 2; Arr AP2 block: 13; NR3A LBD binder: 3; FAS-TE inh: 51*; H9c2 protect: 9; FAS-TE conf: 14

Results for O=C(O)CC(NC(=O)CCC1CCCCC1)c1cc([N+](=O)[O-])ccc1Cl (centres undefined) ?
SENP1 inh: -2; hiPSC survival: 0; Arr AP2 block: -10; NR3A LBD binder: 0; FAS-TE inh: 60*; H9c2 protect: 15; FAS-TE conf: 67*

Results for O=c1oc2ccccc2c2oc3cc(O)c(O)cc3c12 ?
SENP1 inh: 30; hiPSC survival: 0; Arr AP2 block: 8; NR3A LBD binder: 1; FAS-TE inh: 12; H9c2 protect: 50

Results for Cc1cccc(N2CCN(C(=O)CNC(=O)c3cccc([N+](=O)[O-])c3)CC2)c1C ?
SENP1 inh: 0; hiPSC survival: 0; Arr AP2 block: 11; NR3A LBD binder: -2; FAS-TE inh: 85*; H9c2 protect: -4; FAS-TE conf: 67*

Results for O=C1OCCN1C(=O)[C@H]1[C@H](c2ccc(F)cc2)C(c2ccc(F)cc2)=NN1c1ccc(Br)cc1 ?
SENP1 inh: -69; hiPSC survival: -2; Arr AP2 block: -10; NR3A LBD binder: -4; FAS-TE inh: 84*; H9c2 protect: 8; FAS-TE conf: 32

Results for COc1ccc(CCNC(=O)c2cccc(S(=O)(=O)N3CCCCC3)c2)cc1 ?
SENP1 inh: 3; hiPSC survival: 1; Arr AP2 block: 40; NR3A LBD binder: -1; FAS-TE inh: 7; H9c2 protect: -11

How did O=C1c2cccc([N+](=O)[O-])c2C(=O)N1C1CCCCC1 do in these assays?
SENP1 inh: -3; hiPSC survival: -1; Arr AP2 block: -15; NR3A LBD binder: -2; FAS-TE inh: 15; H9c2 protect: 4

Results for COc1ccc(Cl)cc1NC(=O)CN(C)C(=O)c1sc2ccccc2c1Cl ?
SENP1 inh: 1; hiPSC survival: 0; Arr AP2 block: 3; NR3A LBD binder: 4; FAS-TE inh: 51*; H9c2 protect: -11; FAS-TE conf: 35

How did COC(=O)[C@]1(Sc2ccc(OC)cc2)CC(=O)N[C@@H]1c1ccccc1 do in these assays?
SENP1 inh: -5; hiPSC survival: 0; FAS-TE inh: -5

How did CCN(CC)S(=O)(=O)c1ccc2c(c1)nc(CCC(=O)O)n2CC do in these assays?
SENP1 inh: 2; hiPSC survival: 0; Arr AP2 block: 18; NR3A LBD binder: -2; FAS-TE inh: -5; H9c2 protect: -2

Screening results deposited in PubChem by several laboratories.
